Laboratory results taken from paper PMC3828522 (Genes & Development, 2013).
Residue numbers refer to the chain shown, from its start. Names may count otherwise.

B1: Sfmbt 4MBT domain: four malignant brain tumor (4MBT) domain of Drosophila Sfmbt (protein, UniProt Q9VK33 532-980, looked up, fragment)
chain: PTHSYDWLPRLSKENFNAAPVTCFPHAPGCEVWDNLGVGMKVEVENTDCDSIEVIQPGQTPTSFWVATILEIKGYKALMSYEGFDTDSHDFWVNLCNAEVHSVGWCATRGKPLIPPRTIEHKYKDWKDFLVGRLSGARTLPSNFYNKINDSLQSRFRLGLNLECVDKDRISQVRLATVTKIVGKRLFLRYFDSDDGFWCHEDSPIIHPVGWATTVGHNLAAPQDYLERMLAGREAMIEVHEDDATIELFKMNFTFDEYYSDGKTNSFVEGMKLEAVDPLNLSSICPATVMAVLKFGYMMIRIDSYQPDASGSDWFCYHEKSPCIFPAGFCSVNNISVTPPNGYDSRTFTWEGYLRDTGAVAAGQHLFHRIIPDHGFEVGMSLECADLMDPRLVCVATVARVVGRLLKVHFDGWTDEYDQWLDCESADIYPVGWCVLVNHKLEGPPRVAH
modifications: 4MBT domain
B2: Pho: full-length Drosophila Pleiohomeotic, PRE-binding PcG protein (protein, UniProt Q8ST83 1-520, looked up)
chain: MAYERFGIILQSEQYDEDIGNTKVNQKMNEGNHYDLHRKNAFDRIIHSESKKGDNVINYNIHENDKIKAADNIFSSKLKMNPNMSYEMNINCFKNIGYGENQETSKVLTNSLSNNDINTEESGVVDKNSPFLTLGTTILNSNGKSRRWEQKLVHIKTMEGEFSVTMWASGISDDEYSGSDQIVGASDLLKGKEEFGIDGFTSQQNKEYQKMESKFTNAQTLEMPHPISSVQIMDHLIKERGNLSQENNISERILSKTTLSFEEPILLPDSSSIELVNETAAMTINNHRTLSNHTGNTGDLHALPSSVPFRIGLHEGQVNDCLSTISQSTHQDNTDSTGCGEMNLSEVTVSYTNDKKIACPHKGCNKHFRDSSAMRKHLHTHGPRVHVCAECGKAFVESSKLKRHQLVHTGEKPFQCTFEGCGKRFSLDFNLRTHVRIHTGDRPFVCPFDACNKKFAQSTNLKSHILTHAKAKRNTSISGKSGCSNAESNSQSEDTSANYVKVELQDSVTENHVPFVVYAD
modifications: full-length
B3: Sfmbt^G635K/A638E: full-length Sfmbt with G635K/A638E mutations (protein)
chain: MNPSELRMMWMSSQYNSERITLEDAATLLGHPTVGLSVMEDLSAHQPTLDMNPMMSLMGGDFTGQAAATAAALGVQPGTLIATNSNNLYGFAHMGGLQQQLLQQSAAAAVFQNYAEAMDNDVENGMVGMAMEAVVDDDDQVYGQRDNNFDDNGSELEPKQEIINIDDFVMMNEDNNSYDGTDFMTSSDKDISQSSSSCMAQMPGSLGVPGVEHDLLVPLPDGLLHHKLLGTTLVPAMGTLNGNAFGNIMVSTENTSSKQMQRTYSTAKGANSTATTATCSASTSSALRSQRKTRKIEPVNRPGLVLKTPIAYRGNIDPSVIPIQKDGMAVCKRCGAIGVKHTFYTKSRRFCSMACARGELYSLVLNTKMEGDQATTSSPDPGAGSESADLPGDQQQSQSDIELDLHAAHIKNANYRFRITDQSKITQLNSFGEPMSMGGDAAANNVQMAADETIAALNGGAVGDATAPGSTEEGASTPNSYLSAAPTPKALRLFKDIYPQDDLPQIPKYERLPVPCPQMEKIISIRRRMYDPTHSYDWLPRLSKENFNAAPVTCFPHAPGCEVWDNLGVGMKVEVENTDCDSIEVIQPGQTPTSFWVATILEIKGYKALMSYEGFDTDSHDFWVNLCNAEVHSVKWCETRGKPLIPPRTIEHKYKDWKDFLVGRLSGARTLPSNFYNKINDSLQSRFRLGLNLECVDKDRISQVRLATVTKIVGKRLFLRYFDSDDGFWCHEDSPIIHPVGWATTVGHNLAAPQDYLERMLAGREAMIEVHEDDATIELFKMNFTFDEYYSDGKTNSFVEGMKLEAVDPLNLSSICPATVMAVLKFGYMMIRIDSYQPDASGSDWFCYHEKSPCIFPAGFCSVNNISVTPPNGYDSRTFTWEGYLRDTGAVAAGQHLFHRIIPDHGFEVGMSLECADLMDPRLVCVATVARVVGRLLKVHFDGWTDEYDQWLDCESADIYPVGWCVLVNHKLEGPPRVAHQQAPKPAPKPKIQRKRKPKKGAAGGKTPTDNNTQSVKSRTIALKTTPHLPKLSIKLELKPEHHNAAFYENNQPEEEGDEEDPDADGDGDGSTSHISEQSTTQSSSDLIAGSGSGSGSASLVTLATGSNKTNSSATNNKYIPRLADIDSSEPHLELVPDTWNVYDVSQFLRVNDCTAHCDTFSRNKIDGKRLLQLTKDDIMPLLGMKVGPALKISDLIAQLKCKVNPGRARSHKTNKSPFL
B4: Sfmbt^G635K/A638E-CTAP: Sfmbt double point mutant with C-terminal TAP tag, expressed from transgene (protein)
chain: B3 chain
modifications: left off: TAP tag, C-terminal, kept
B5: Sfmbt-CTAP: wild-type Sfmbt with C-terminal tandem affinity purification tag, expressed from transgene (protein)
chain: B3 chain with K635G, E638A
modifications: left off: TAP tag, C-terminal, kept

Experiments:
[1] = tested on: double-stranded Pho DNA-binding site; assay: EMSA, DNA binding; parameters: species or system Drosophila; details: ^32P end-labeled probe, protein without partner
[2] = tested on: Sfmbt 4MBT, Ser633 and Ser673 mutated into proline; assay: GST pull-down and SPR, Sfmbt Ser633/Ser673 to proline mutant; format: binding, Drosophila; details: relative to wild type
Method in brief: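 Mutant and wild-type 6xHis-tagged Sfmbt 4MBT expressed in E. coli. GST pull-down: GST-Pho spacer (E. coli, GST column plus gel filtration) on beads with 4MBT, 2 h at 4°C in 50 mM Tris-HCl, 150 mM NaCl, 1 mM DTT; three washes, boiled in Laemmli buffer.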

Scm = assay: Pho:Scm complex formation in vitro; format: binding, Drosophila; details: Supplemental Fig. S5C
[3] = tested on: Flag-tagged Pho (full-length); assay: Anti-Flag affinity purification of full-length Pho-Flag:Sfmbt complexes; format: binding, Drosophila; details: coimmunoprecipitation, full-length proteins, baculovirus system
Method in brief: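 Full-length Pho-Flag with wild-type or mutant Sfmbt expressed and purified in a baculovirus system. Cells lysed by three sonication cycles (30 bursts, 30 sec on ice each). Complexes isolated by anti-Flag affinity purification; bound proteins detected by Western blot with the indicated antibodies.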

endogenous Pho = assay: Pull-down of Sfmbt-CTAP proteins from embryo nuclear extracts; format: binding, Drosophila; details: nuclear extracts of 0- to 12-h-old embryos, IgG sepharose, Western blot
PREs of PcG target genes = assay: ChIP of Sfmbt-CTAP proteins at PREs; format: in vivo, Drosophila
Method in brief: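 Sfmbt-CTAP transgenes (wild-type, G635K/A638E double mutant, ΔMBT1 truncation) expressed ubiquitously via daughterless-Gal4 in wild-type third instar larvae. Chromatin from imaginal discs and brains; TAP-tagged proteins immunoprecipitated with peroxidase anti-peroxidase via the protein A moiety. Triplicate ChIPs from three independent chromatin preparations per genotype. qPCR read-out given as mean percentage of input precipitated per region, ±SD.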

[4] = tested on: Ubx misexpression in Sfmbt^1 homozygous cell clones; assay: Genetic rescue assay, repression of Ubx in Sfmbt^1 homozygous clones; format: in vivo, Drosophila; details: imaginal disc

Molecule | mobility shift / association with DNA [1] | coimmunoprecipitation of endogenous Pho (endogenous Pho) | repression of Ubx in Sfmbt^1 mutant clones [4] | further results
B1 | fails to stably associate with DNA |  |  | 
B2 | induces a mobility shift |  |  | binding affinity change, Ser633 and Ser673 to proline [2]: twofold decrease in the binding affinity; stable complex formation with Scm in vitro (Scm): fails to form a stable complex
B3 |  |  |  | interaction with Flag-tagged Pho [3]: completely failed to interact
B4 |  | only poorly coimmunoprecipitated | severely compromised repressor activity | reduction of ChIP signals at Ubx PREs (PREs of PcG target genes): reduced only twofold to threefold
B5 |  | robustly coimmunoprecipitated | rescues repression of Ubx | 
